# Reference: PMC7080202 (Medicinal Chemistry Research, 2013)
# Like-named read-outs stand apart in the source and are kept apart here.
# Legend:
# [1] = test system: Herpes simplex virus-1 (KOS); experiment: microbe, parasite or virus in culture; format: cell-based, herpes simplex virus type 1; details: read-out: EC50 Herpes simplex virus-1 (KOS)
# [2] = test system: Herpes simplex virus-2 (G); experiment: microbe, parasite or virus in culture; format: cell-based, herpes simplex virus type 2; details: read-out: EC50 Herpes simplex virus-2 (G)
# Vaccinia virus = experiment: microbe, parasite or virus in culture; format: cell-based; details: read-out: EC50 Vaccinia virus
# [3] = test system: Vesicular stomatitis virus; experiment: microbe, parasite or virus in culture; format: cell-based; details: read-out: EC50 Vesicular stomatitis virus
# [4] = test system: Herpes simplex virus-1TK-KOS ACV^r; experiment: microbe, parasite or virus in culture; format: cell-based, herpes simplex virus type 1; details: read-out: EC50 Herpes simplex virus-1TK-KOS ACV^r
# Feline corona virus = experiment: Antiviral CPE assay, feline corona virus in CRFK cells; format: cell-based, feline coronavirus (FIPV); details: read-out: EC50 Feline corona virus; CRFK cell culture
# Feline herpes virus = experiment: Antiviral CPE assay, feline herpes virus in CRFK cells; format: cell-based; details: read-out: EC50 Feline herpes virus
# [5] = test system: Vesicular stomatitis virus; format: cell-based; details: read-out: Antiviral activity EC50 Vesicular stomatitis virus
# Coxsackie virus B4 [6] = experiment: microbe, parasite or virus in culture; format: cell-based; details: read-out: Antiviral activity EC50 Coxsackie virus B4
# Para-influenza-3 virus = experiment: organism not typed; format: cell-based, parainfluenza-3 virus; details: read-out: Antiviral activity EC50 Para-influenza-3 virus
# Reovirus-1 = experiment: organism not typed; format: cell-based; details: read-out: Antiviral activity EC50 Reovirus-1
# Sindbis virus = experiment: microbe, parasite or virus in culture; format: cell-based; details: read-out: Antiviral activity EC50 Sindbis virus
# Coxsackie virus B4 [7] = experiment: microbe, parasite or virus in culture; format: cell-based; details: read-out: Antiviral activity EC50 Coxsackie virus B4; remark: listed apart in the source
# Punta Toro virus = experiment: microbe, parasite or virus in culture; format: cell-based; details: read-out: Antiviral activity EC50 Punta Toro virus
# Influenza A H1N1 subtype = experiment: Anti-influenza virus activity, influenza A H1N1 in MDCK cells; format: cell-based, influenza A virus A/Puerto Rico/8/34 (H1N1); details: for EC50: read-out: Antiviral EC50 Influenza A H1N1 subtype MTS, MDCK cells, MTS; for anti-influenza activity (in words): H1N1, H3N2 and influenza B, below the non-toxic concentration of 100 µM
# Influenza A H3N2 subtype = experiment: Anti-influenza virus activity, influenza A H3N2 in MDCK cells; format: cell-based, influenza A virus A/Hong Kong/7/87 (H3N2); details: read-out: Antiviral EC50 Influenza A H3N2 subtype MTS
# Influenza B = experiment: Anti-influenza virus activity, influenza B in MDCK cells; format: cell-based, influenza B virus B/Hong Kong/5/72
# [8] = test system: Human embryonic lung cell cultures; experiment: Cytotoxicity; format: cell-based
# In short: (§1)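 Cell cultures incubated with varying concentrations of test compound, then examined by microscopy. MCC is the lowest concentration that causes a microscopically detectable alteration of normal cell morphology. HEL, Vero and HeLa lines were monitored regularly for mycoplasma and found free of it.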
# [9] = test system: Crandell-Rees feline kidney cells; experiment: Cytotoxicity; format: cell-based
# HeLa cell cultures = experiment: Cytotoxicity; format: cell-based
# In short: as §1
# Vero cell cultures = experiment: Cytotoxicity; format: cell-based
# In short: as §1
# MDCK cells = details: for Cytotoxicity Minimum cytotoxic concentration: microscopically detectable alteration of normal cell morphology; for CC50: read-out: Cytotoxicity CC50, MTS assay
# [10] = test system: Cytomegalovirus AD-169 strain; format: cell-based, human cytomegalovirus; details: both strains of HCMV (AD-169 and Davis)
# [11] = test system: Cytomegalovirus Davis strain; experiment: microbe, parasite or virus in culture; format: cell-based; details: Human betaherpesvirus 5, HEL, read-out: EC50 Cytomegalovirus Davis strain
# in vitro = details: dog
# [12] = read-out: Antiviral EC50 Influenza B MTS, MDCK cells, MTS
Compound,EC50 ([1]; HEL cell culture) [µM],EC50 ([2]; HEL cell culture) [µM],EC50 (Vaccinia virus) [µM],EC50 [3] [µM],EC50 ([4]; HEL cell culture) [µM],EC50 (Feline corona virus) [µM],EC50 (Feline herpes virus; CRFK cell culture) [µM],EC50 [5] [µM],EC50 (Coxsackie virus B4 [6]; HeLa cell cultures) [µM],EC50 (Para-influenza-3 virus) [µM],EC50 (Reovirus-1; Vero cell cultures) [µM],EC50 (Sindbis virus; Vero cell cultures) [µM],EC50 (Coxsackie virus B4 [7]; Vero cell cultures) [µM],EC50 (Punta Toro virus; Vero cell cultures) [µM],EC50 (Influenza A H1N1 subtype) [µM],Minimum cytotoxic concentration [8] [µM],Minimum cytotoxic concentration [9] [µM],Minimum cytotoxic concentration (HeLa cell cultures) [µM],Minimum cytotoxic concentration (Vero cell cultures) [µM],Cytotoxicity Minimum cytotoxic concentration (MDCK cells),also measured
"1-({[4-(dimethylamino)phenyl]methylidene}amino)-3-{[(3Z)-2-oxo-2,3-dihydro-1H-indol-3-ylidene]amino}thiourea [4c]",> 100,> 100,> 100,> 100,> 100,> 100,> 100,> 100,> 100,> 100,> 100,> 100,> 100,> 100,> 100,≥100,>100,>100,>100,>100,EC50 (Influenza A H3N2 subtype): > 100 µM; EC50 (Influenza B; [12]): > 100 µM; CC50 (MDCK cells): > 100 µM
"1-{[(3,4-Dimethoxyphenyl)methylidene]amino}-3-{[(3Z)-2-oxo-2,3-dihydro-1H-indol-3-ylidene]amino}thiourea [4f]",> 20,> 20,> 20,> 20,> 20,> 100,> 100,> 100,> 100,> 20,> 20,> 20,> 20,> 20,37 ± 25,100,100,>100,≥20,>100,anti-influenza activity (in words) (Influenza A H1N1 subtype): some activity; EC50 (Influenza A H3N2 subtype): 27 ± 7.3 µM; EC50 (Influenza B; [12]): 37 ± 8.75 µM; CC50 (MDCK cells): > 100 µM
"3-[(1H-indol-3-ylmethylidene)amino]-1-{[(3Z)-2-oxo-2,3-dihydro-1H-indol-3-ylidene]amino}thiourea [4a]",> 20,> 20,> 20,> 20,> 20,> 20,> 20,> 20,> 20,> 20,> 20,> 20,> 20,> 20,> 4,60,86,≥20,100,20,antiviral activity against HCMV (in words) [10]: moderate activity; EC50 (Influenza A H3N2 subtype): > 4 µM; EC50 (Influenza B; [12]): > 4 µM; CC50 (MDCK cells): 51 µM
"O=C(N/N=C1\C(=O)Nc2ccc([N+](=O)[O-])cc21)N/N=C1\C(=O)Nc2ccc([N+](=O)[O-])cc21 [6d, 1,3-Bis({[(3Z)-5-nitro-2-oxo-2,3-dihydro-1H-indol-3-ylidene]amino})urea]",,,,,,,,,,,,,,,,≥100,>100,>100,>100,>100,"EC50 [11]: > 100 µM; EC50 ([1]; Human alphaherpesvirus 1, HEL): > 100 µM; EC50 ([2]; Human alphaherpesvirus 2, HEL): > 100 µM; EC50 (Vaccinia virus; Orthopoxvirus vaccinia, HEL): > 100 µM; EC50 ([3]; Vesicular stomatitis virus, HEL): > 100 µM; EC50 ([4]; Human alphaherpesvirus 1, HEL): > 100 µM; EC50 (Feline herpes virus; CRFK): > 100 µM; EC50 (Coxsackie virus B4 [6]; Enterovirus B, B4, HeLa): > 100 µM; EC50 (Para-influenza-3 virus; Vero): > 100 µM; EC50 (Reovirus-1; Vero): > 100 µM; EC50 (Sindbis virus; Sindbis virus, Vero): > 100 µM; EC50 (Coxsackie virus B4 [7]; Enterovirus B, B4, Vero): > 100 µM; EC50 (Punta Toro virus; Punta Toro virus, Vero): > 100 µM; anti-influenza activity (in words) (Influenza A H1N1 subtype): some activity; EC50 (Influenza B; Influenza B virus, MDCK, read-out: Antiviral EC50 Influenza B MTS): 38 ± 1.3 µM; EC50 (Influenza B; Influenza B virus, MDCK, read-out: Antiviral EC50 Influenza B Visual CPE score): 47 ± 2.5 µM; CC50 (in vitro): > 100 µM"
"1-{[(4-Chlorophenyl)methylidene]amino}-3-{[(3Z)-2-oxo-2,3-dihydro-1H-indol-3-ylidene]amino}thiourea [4e]",> 100,> 100,> 100,> 100,> 100,> 100,> 100,> 100,> 100,> 100,> 100,> 100,> 100,> 100,> 100,100,>100,>100,>100,>100,EC50 (Influenza A H3N2 subtype): > 100 µM; EC50 (Influenza B; [12]): > 100 µM; CC50 (MDCK cells): > 100 µM
"1-{[(4-Nitrophenyl)methylidene]amino}-3-{[(3Z)-2-oxo-2,3-dihydro-1H-indol-3-ylidene]amino}thiourea [4d]",> 100,> 100,> 100,> 100,> 100,> 100,> 100,> 100,> 100,> 20,> 20,> 20,> 20,> 20,> 100,100,>100,>100,100,>100,EC50 (Influenza A H3N2 subtype): > 100 µM; EC50 (Influenza B; [12]): > 100 µM; CC50 (MDCK cells): > 100 µM
